CHRM4 antagonist: antagonists of human muscarinic M4 receptor (CHRM4); CHO-hM4 cells, ACh EC80, Fluo-8 calcium fluorescence; hit rate 0.73% among 360,000; inhibition, % at 3 µM; AID 624125;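 active = inhibition above its plate's cutoff, the mean inhibition of sample wells plus 3 SD, cut at about 27% in these data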;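 note: 0% = acetylcholine EC80 with DMSO and 100% = DMSO without agonist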
Target sequence (P08173 whole entry, looked up): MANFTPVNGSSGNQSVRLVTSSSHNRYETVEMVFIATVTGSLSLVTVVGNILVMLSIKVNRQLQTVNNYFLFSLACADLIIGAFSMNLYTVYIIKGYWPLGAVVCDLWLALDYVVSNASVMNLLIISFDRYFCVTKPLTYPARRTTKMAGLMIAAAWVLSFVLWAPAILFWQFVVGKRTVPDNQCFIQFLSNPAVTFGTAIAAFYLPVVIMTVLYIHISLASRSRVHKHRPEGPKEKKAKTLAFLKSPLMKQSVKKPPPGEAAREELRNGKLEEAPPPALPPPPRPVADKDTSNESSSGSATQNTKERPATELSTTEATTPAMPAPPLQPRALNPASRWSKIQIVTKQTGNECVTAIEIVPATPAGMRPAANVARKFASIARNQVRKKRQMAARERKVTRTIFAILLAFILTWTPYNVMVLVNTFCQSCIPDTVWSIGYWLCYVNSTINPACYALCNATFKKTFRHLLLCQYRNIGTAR
M5 antag: CHRM5 antagonism in calcium assay | inhibition, % at 3 µM | hit rate 0.59% among 360,000 | CHO-hM5 cells, Fluo-8 calcium fluorescence, ACh EC80;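 active = inhibition above a per-plate cutoff, the mean of that plate's test compounds plus 3 SD, cut at about 27% in these data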;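 note: 0% = acetylcholine EC80 with DMSO and 100% = DMSO without agonist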
CHRM5 PAM: potentiates acetylcholine response at human M5 receptor. P08912. CHO-K1 hM5, Fluo-8 calcium, ACh EC20 PAM; 0% = ACh EC20, 100% = ACh EC100. activation, % at 3 µM. hit rate 0.3% among 360,000;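 active = activation above the run cutoff, the mean activation of all test compounds plus 3 SD, cut at about 18% in these data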
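system = human M5 receptor in CHO-K1 cells | compound = one concentration, 3 µM final (nominal) | schedule = Post-acetylcholine fluorescence recording 140 s | signal = Fluo-8 calcium dye fluorescence, kinetic read | benchmarks = low control EC20 acetylcholine (0%), high control EC100 acetylcholine (100%) | repeats = singlicate, one well per test compound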
M4 PAM: potentiates acetylcholine response at human M4 receptor | hit rate 0.4% among 360,000 | P08173 | activation, % at 3 µM | CHO-K1 hM4/Gqi5, Fluo-8 calcium fluorescence, ACh EC20; 0% = ACh EC20, 100% = maximal ACh;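 active = activation above its plate's cutoff, the mean activation of sample wells plus 3 SD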
CHRM4 agonist: CHRM4 agonism in calcium assay. AID 624127. CHO-K1 hM4/Gqi5, Fluo-8 calcium fluorescence; vehicle 0%, full acetylcholine response 100%. activation, % at 3 µM. hit rate 0.14% among 360,000. P08173;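 active = activation above the run mean over all test wells plus 3 SD, cut at about 32% in these data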;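 note: peak over basal fluorescence ratio per well then scaled between controls; 0% = DMSO wells and 100% = acetylcholine at EC100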
M5 ag: agonists of human muscarinic M5 receptor (CHRM5) | P08912 | CHO-K1 hM5 cells, Fluo-8 calcium fluorescence; 0% DMSO wells, 100% maximal acetylcholine response | activation, % at 3 µM | hit rate 0.19% among 360,000;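 active = activation above the run's mean over test compounds plus 3 SD, cut at about 23% in these data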;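 note: signal is peak over basal fluorescence ratio across the kinetic read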
Starred values were filed as active, the others as inactive. In the library only some 1.8% were active in any assay of this set; here they are far more common.

SMILES	CHRM4 antagonist	M5 antag	CHRM5 PAM	M4 PAM	CHRM4 agonist	M5 ag
O=C1C=CC(=O)N1c1ccc2c(c1)Cc1cc(F)ccc1-2	37.4*	-3.4	10.1	-8.5	8.0	-2.1
O=C(c1ccc2c(c1)OCO2)C1CCCN(Cc2ccc(OC(F)F)cc2)C1 (stereo not drawn)	33.5*	6.0	-14.1	-15.3	8.9	-5.8
COc1ccc(/C=C2\CN(Cc3ccccc3)C/C(=C\c3ccc(OC)c(O)c3)C2=O)cc1O	23.8	27.0*	-11.0	-17.7	23.7	2.3
Cc1ccccc1Sc1ccc(N)cn1	33.3*	23.2	-7.6	-15.1	4.0	-3.5
CC(=O)Nc1cccc(NC(=O)CSc2ncc(-c3ccc(Cl)cc3)n2Cc2ccco2)c1	28.7*	22.6	-25.1	-15.2	17.6	6.3
CCOc1ccc(CCNC(=O)Cn2cccc2C(=O)c2ccccc2)cc1OCC	12.1	10.7	-1.3	-5.5	-0.1	-2.9
Cn1nc(C(=O)Nc2cccc(C(F)(F)F)c2)c2ccccc2c1=O	13.0	-5.7	-1.4	31.2*	-3.5	-4.9
CCCCN1C(=N)N([C@@H](C)CN2CCC[C@H]2CN2C(N)=NC[C@@H]2Cc2ccccc2)C[C@H]1Cc1ccccc1	40.1*	15.4	-31.0	-15.3	1.2	-14.0
CC(=O)Nc1ccc(-c2ccnc3c2CC(C)(C(=O)Nc2ccc(C(C)C)cc2)O3)cc1 (stereo not drawn)	-16.8	-3.1	-3.1	-2.3	2.3	0.6
O=C(CCCN1CCN(c2ccccc2)CC1)c1ccc(F)cc1	-18.9	-3.0	-0.1	-0.1	1.6	-2.5
CN(C)CCOc1ccc2c(c1)Sc1ccccc1CC2=O	9.3	1.5	-0.1	-10.2	0.7	1.3
CC1CCCCC1n1c(-c2cccnc2)n[nH]c1=S (stereo not drawn)	-10.3	-6.0	3.2	6.6	1.3	-14.7
O=C(COC(=O)C1COc2ccccc2O1)c1ccccc1 (stereo not drawn)	-5.3	-8.0	-4.6	2.4	-0.8	-0.6
Cn1c(CC(=O)Nc2ccccc2Cl)nnc1SCC(=O)NC1CCCCC1	3.6	7.1	-2.7	0.3	1.6	-2.9
COCC(=O)N1C[C@H]2CON(C)[C@H]2C[C@H]1c1cccc(-c2ccc(C#N)cc2)c1	-12.5	-1.1	-1.8	5.5	0.9	-0.1
COCCNC(=O)C1(C)CCCN(C(=O)c2ccc(OC)c(OC)c2)C1 (stereo not drawn)	-5.8	-7.5	-0.4	0.3	0.6	2.0
O=C(CN1C(=O)C(=O)c2ccccc21)NCCc1ccccc1	-4.8	0.0	5.5	-1.8	2.1	2.0
Cc1cc(-n2c(C)cc(C(=O)COc3ccc(F)c(F)c3)c2C)no1	-6.9	7.8	-14.4	-1.6	4.8	-3.5
CCN(CC)CCn1c2c(c(SCC(=O)Nc3ccc(C(C)C)cc3)nc1=O)CCCC2	-24.5	1.6	-2.4	13.6	-0.2	-8.2
CC(C)(C)[C@H]1C=C(C(=O)N2CCN(Cc3ccc4c(c3)OCO4)CC2)O[C@@H](OCCCCO)C1	-2.2	-24.0	20.1*	3.9	1.3	5.0
CC(Oc1ccc(C(C)(C)C)cc1)c1ccnc2nc(/N=C/N(C)C)nn12 (stereo not drawn)	44.0*	2.1	-13.7	-32.3	-0.1	-12.2
Cc1cc(C(=O)COC(=O)c2cc(Cl)ccc2N)c(C)n1Cc1ccco1	6.1	9.8	-0.3	19.4*	1.5	2.4
NC(=O)c1nc(C(=O)N2CCN(c3ccccc3)CC2)c2ccccc2n1	-11.9	-9.9	20.0*	17.4	1.4	3.4
Cc1noc(C)c1C(=O)OCC(=O)Nc1ccc(S(N)(=O)=O)cc1	-8.9	8.9	-1.5	8.2	0.3	0.3
COc1ccc(-n2cc(CNCc3cccnc3)c(-c3cccc(F)c3)n2)cc1	-6.2	7.0	0.8	4.0	4.7	-0.4
Cc1ccc(C(=O)c2coc3ccc(O)cc23)cc1	0.2	16.5	-12.7	-3.2	-0.7	-6.0
CCC(C)(NC(=O)c1ccccc1)C(=O)O (stereo not drawn)	21.9	-1.8	9.4	31.5*	0.7	-2.2
